The source of these data is article PMC6744591 (Heliyon, 2019).

Series [1] relates to alloxan induced diabetes rats. In words: Blood glucose lowering in alloxan-induced diabetic rats. The format is in vivo, Wister rats. In a few lines: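 Alloxan at 150 mg/kg i.p. in normal saline given to Wistar rats (~190 g); rats above 120 mg/dl glucose after 5–7 days counted as diabetic. Rats fasted 12 h, water allowed, fasted throughout; 9 per group. […] Basal glucose taken first; tail-vein glucometer readings at set intervals, triplicate averages.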

Series [2] is described as follows: Pharmacokinetics: plasma concentration of insulin in diabetic rats. The format is in vivo. The following applies: for Tmax: plasma insulin, HPLC-UV.

As for insulin [Ins-solu], in series [1] (fasted, oral, 40.0 I.U/kg, glucometer, % of initial level), the “decrease in blood glucose levels” value is listed as 1–2%. Besides, the “maximum decrease in blood glucose levels” value in series [1] (fasted, subcutaneous, 4.0 I.U/kg, at 4 h) is reported as more than 60%. In addition, the “time for which decrease in blood glucose level was sustained” value in series [1] (subcutaneous, 4.0 I.U/kg) is listed as “over 4 h”. Besides, the Tmax is given as 3.0 h in series [2] (oral, 40 IU/kg) and 1.0 h in series [2] (subcutaneous, 4.0 IU/kg). This substance also showed an AUC in series [2] (subcutaneous, 4.0 IU/kg, over 12 h, linear trapezoidal rule, mean ± SD, n = 5) of 342.56 ± 30.9 µg/mL/h.
